A word on the Ki: it is the dissociation constant of the complex between target and ligand, obtained from inhibition or displacement. A word on the IC50: it is the point on the concentration scale where inhibition reaches its midpoint.

The target of data set [1] is T1, Dihydrofolate reductase (Homo sapiens) (UniProt P00374).
T1 sequence (whole entry): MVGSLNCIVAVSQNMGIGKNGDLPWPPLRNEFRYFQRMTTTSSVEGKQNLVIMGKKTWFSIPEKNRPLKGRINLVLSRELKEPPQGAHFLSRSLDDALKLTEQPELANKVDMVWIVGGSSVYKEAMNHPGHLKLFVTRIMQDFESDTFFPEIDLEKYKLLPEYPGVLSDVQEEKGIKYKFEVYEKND
Kind of data set: Inhibition of human chromosomal DHFR expressed in Escherichia coli BL21 using DHF as substrate assessed as remaining activity at 400 uM by spectrophotometry relative to control.

A short description of data set [2]: Cytotoxicity against mouse 3T6 cells assessed as cell death at 200 uM after 72 hrs by MTT assay. The data set is classed as cell-based. In outline: (§1)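 Mouse 3T6 embryonic fibroblasts in DMEM + 10% heat-inactivated FBS, 37 °C, 5% CO2, seeded at 5×10³ cells/well. Eight dilutions 0.05–200 μM from DMSO, medium with compound renewed at 24 h, 48 h further incubation. MTT 3 h, read at 540 nm with 690 nm reference. Triplicates; % inhibition versus blank-corrected solvent controls; IC50 from the plot.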
Background: Tetrazolium dyes change colour on reduction, which living cells bring about.

A short description of data set [3]: Competitive inhibition of recombinant R67 DHFR expressed in Escherichia coli BL21 using DHF as substrate by Dixon plot analysis in the presence of 5 to 80 uM NADPH. In outline: (§2)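 Dixon method in 50 mM potassium phosphate pH 7.0, 10% DMSO. NADPH series: DHF fixed at 50 μM, NADPH at 5 or 80 μM, inhibitor over a range spanning Ki. DHF series: NADPH fixed at 50 μM. Reciprocal rates plotted against inhibitor concentration; Ki taken from the slope intersection; triplicates, mean ± SD.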

Data set [4] is described as follows: Inhibition of recombinant type N-terminal His6-tagged 2 R67 DHFR expressed in Escherichia coli BL21 using DHF as substrate by spectrophotometry. In outline: (§3)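 His-tagged R67 DHFR purified from E. coli by Ni affinity with an imidazole gradient. Activity followed as NADPH plus DHF depletion at 340 nm (Δε 12800 M⁻¹cm⁻¹) in 400 mM HEPES pH 7.0 with 10% final DMSO. Reactions started with 250 nM enzyme; initial rates (<10% conversion). Ki via Cheng–Prusoff with KM(NADPH) 1.6 μM, assuming competitive inhibition.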

A further data set relates to Escherichia coli. Kind of data set: Antibacterial activity against Escherichia coli […] expressing […] up to 1 mM in presence of 50 ug/mL Trimethoprim. In kind it is functional, organism-based. In outline: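 E. coli XL1-Blue expressing R67 DHFR grown in M9 minimal medium with 50 μg/mL TMP to block chromosomal DHFR; growth inhibition tested up to 1 mM (maximal concentration).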

Data set [5] in a line: Competitive inhibition of recombinant R67 DHFR expressed in Escherichia coli BL21 using 25 to 164 uM DHF as substrate by Dixon plot analysis in the presence of 50 uM of NADPH. In outline:
as §2

The target in data set [6] is T1, Dihydrofolate reductase (Homo sapiens). In words: Inhibition of human chromosomal DHFR expressed in Escherichia coli BL21 using DHF as substrate assessed as remaining activity at 1 mM by spectrophotometry relative to control. In outline: (§4)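 Human chromosomal DHFR overexpressed in E. coli BL21(DE3). Spectrophotometric assay at 340 nm following NADPH/DHF depletion in 50 mM potassium phosphate pH 8.0, 10% final DMSO, initial rates. Each compound was tested at its highest concentration allowed by solubility and absorbance; activity reported relative to the uninhibited control.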

Data set [7] shares this target. Kind of data set: Inhibition of human chromosomal DHFR expressed in Escherichia coli BL21 using DHF as substrate assessed as remaining activity at 30 mM by spectrophotometry relative to control. In outline:
as §4

A short description of data set [8]: Inhibition of Escherichia coli R67 DHFR. In outline: as §3
The target in data set [9] is T1, Dihydrofolate reductase (Homo sapiens). Kind of data set: Inhibition of human chromosomal DHFR expressed in Escherichia coli BL21 using DHF as substrate assessed as remaining activity at 10 mM by spectrophotometry relative to control. In outline:
as §4

Data set [10] shares this target. Kind of data set: Inhibition of human chromosomal DHFR expressed in Escherichia coli BL21 using DHF as substrate assessed as remaining activity at 5 mM by spectrophotometry relative to control. In outline:
as §4

For data set [11] the target is unchanged. In words: Inhibition of human chromosomal DHFR expressed in Escherichia coli BL21 using DHF as substrate assessed as remaining activity at 300 uM by spectrophotometry relative to control.
A short description of data set [12]: Cytotoxicity against mouse 3T6 cells after 72 hrs by MTT assay. In kind it is cell-based. In outline:
as §1

Data set [13] deals with T1, Dihydrofolate reductase (Homo sapiens). Kind of data set: Inhibition of human chromosomal DHFR expressed in Escherichia coli BL21 using DHF as substrate assessed as remaining activity at 2.5 mM by spectrophotometry relative to control. In outline: as §4

Each structure is given as a SMILES string. Activity calls are given as the source filed them. No cut-off for these calls is given here. A value given as a limit tells only on which side of the number the result lay.

For the molecule `O=C(O)c1ccc2[nH]c(-c3ccc(OCCCCCOc4ccc(-c5nc6cc(C(=O)O)ccc6[nH]5)cc4)cc3)nc2c1`, the Activity in data set [1] was 95%; in data set [2], 40%. Also, the inhibitory constant (Ki) in data set [3] turned out to be 4.2 µM; in data set [4] it was 2 µM; in data set [5] it was 9.7 µM. For the same molecule, the IC50 in [4] is 64 µM. Further, the result in the data set with Escherichia coli was inactive.
For the molecule `O=C(O)c1ccc2[nH]c(-c3ccc(OCC(O)COc4ccc(-c5nc6cc(C(=O)O)ccc6[nH]5)cc4)cc3)nc2c1`, in [2], the Activity came out at 40%. Besides, in data set [4], the IC50 was 130 µM and the Ki was found to be 4 µM. Further, the outcome in the data set on Escherichia coli was inactive. Besides, the Activity in data set [6] came out at 95%.
As for `COc1ccc2cc(C(=O)O)ccc2c1`, the inhibition entry in data set [4] is “inactive”.
Turning to `Oc1nncc2ccccc12` [PHTHALAZINONE], in data set [4], the IC50 was 17000 µM and the inhibition constant (Ki) stood at 530 µM. Further, the Activity in data set [7] is 97%.
Regarding `CO[C@@H]1[C@@H](OC(N)=O)[C@@H](O)[C@H](Oc2ccc3c(O)c(NC(=O)c4ccc(O)c(CC=C(C)C)c4)c(=O)oc3c2C)OC1(C)C` [NOVOBIOCIN], in data set [8], the inhibitory constant (Ki) stood at 70 µM.
Take `O=C(O)c1ccc2[nH]cnc2c1`: the Activity in data set [9] was determined as 75%. Moreover, in data set [4], the concentration for half-maximal inhibition (IC50) was 2600 µM and the inhibition constant (Ki) is 80 µM.
Turning to `Nc1c(/N=N/c2ccc(-c3ccc(/N=N/c4cc(S(=O)(=O)O)c5ccccc5c4N)cc3)cc2)cc(S(=O)(=O)O)c2ccccc12` [CONGO RED], in data set [8], the affinity, expressed as Ki, was 2 µM.
Turning to `CC(C)n1nnc2cc(C(=O)O)ccc21`, the inhibition result in data set [4] is “inactive”.
Turning to `O=C(O)c1cc2nccnc2s1`, in data set [10], the Activity was 37%. Moreover, in data set [4], the IC50 turned out to be 2000 µM and the inhibition constant Ki is 61 µM.
Turning to `c1ccc2[nH]c(-c3ccc(OCCCCCOc4ccc(-c5nc6ccccc6[nH]5)cc4)cc3)nc2c1`, the results for the 50% inhibitory concentration (IC50) in data set [4] and in data set [12] were at least 300 µM and 0.98 µM, respectively. The Activity in data set [11] was determined as 110%.
On to `Nc1ccc2cc(C(=O)O)ccc2c1`, for which, in data set [4], the half-maximal inhibitory concentration (IC50) worked out at 1700 µM and the Ki came out at 51 µM. The Activity in [13] came out at 14%.
For the molecule `COc1cc2c(OC)cccc2cc1C(=O)O`, in data set [10], the Activity was determined as 14%. In data set [4], the half-maximal inhibitory concentration (IC50) turned out to be 1800 µM and the Ki was 55 µM.
For the molecule `O=C(O)c1ccc2cc(O)ccc2c1`, the Activity in data set [9] is 13%. Further, in [4], the IC50 came out at 6100 µM and the inhibition constant Ki turned out to be 190 µM.
Regarding `Cc1nc2cc(C(=O)O)ccc2[nH]1`, the inhibition result in [4] is “inactive”.
Still for that read-out and setting: next, `Nc1cc2ccccc2cc1C(=O)O`: “inactive”; `c1ccc2[nH]cnc2c1`: “inactive”.
On to `O=C(O)c1ccc2[nH]nnc2c1`, for which, in [4], the IC50 stood at 8400 µM and the Ki was determined as 260 µM. The Activity in data set [7] amounted to 69%.
Turning to `O=C(O)c1ccc(OCCCCCOc2ccc(C(=O)O)cc2)cc1`, the half-maximal inhibitory concentration (IC50) was at least 1000 µM in data set [4] and 34 µM in data set [12]. The Activity in [6] was determined as 100%.
As for `O=C(O)c1ccc2c(c1)OCO2`, in [4], the inhibition entry was “inactive”.

Source of the values: ChEMBL document CHEMBL2040719, “Fragment-based design of symmetrical bis-benzimidazoles as selective inhibitors of the trimethoprim-resistant, type II R67 dihydrofolate reductase” (J Med Chem, 2012).
